pIC50: −log10 of the molar value. Activity calls are given as the source filed them. No cut-off for these calls is given here. Non-standard residues stand in square brackets, D forms with d. Residues, ends and D or L forms follow the SMILES beside them. Gla = N[C@@H](CC(C(=O)O)C(=O)O)C(=O)O; Hyp = O=C(O)[C@@H]1C[C@@H](O)CN1
Key:
[1] = biological target: Glutamate receptor ionotropic, NMDA 2C (Rattus norvegicus, UniProt P35439+Q00961); test: Inhibition of rat NMDA NR2C receptor expressed in xenopus oocytes coexpressing NMDA NR13b assessed as effect on glycine-induced current response at -70 mV by voltage clamp method; format: cell-based, Oocyte
How it was run: (§1)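 Xenopus oocytes expressing rat NR1-3b with one NR2 subunit (A–D), voltage-clamped at -70 mV. Perfusion was Mg2+-free ND96 (pH 7.2–7.5) with 0.1 mg/ml BSA. Peptide was applied in a static bath for 5–10 min; the agonist-evoked current was then expressed as % of the pre-peptide current. IC50s were taken from concentration-response curves, n ≥ 3 per point.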

[2] = biological target: Glutamate receptor ionotropic, NMDA 2A (Rattus norvegicus, UniProt P35439+Q00959); test: Inhibition of rat NMDA NR2A receptor expressed in xenopus oocytes coexpressing NMDA NR13b assessed as effect on glycine-induced current response at -70 mV by voltage clamp method; format: cell-based, Oocyte; how it was run: as §1
[3] = biological target: Glutamate receptor ionotropic, NMDA 2D (Rattus norvegicus, UniProt P35439+Q62645); test: Inhibition of rat NMDA NR2D receptor expressed in xenopus oocytes coexpressing NMDA NR13b assessed as effect on glycine-induced current response at -70 mV by voltage clamp method; format: cell-based, Oocyte; how it was run: as §1
[4] = biological target: Glutamate receptor ionotropic, NMDA 2B (Rattus norvegicus, UniProt P35439+Q00960); test: Inhibition of rat NMDA NR2B receptor expressed in xenopus oocytes coexpressing NMDA NR13b assessed as effect on glycine-induced current response at -70 mV by voltage clamp method; format: cell-based, Oocyte; how it was run: as §1
Rattus norvegicus [5] = organism: Rattus norvegicus; test: Selectivity ratio, IC50 for rat NMDA NR2D receptor to IC50 for rat NMDA NR2B receptor
How it was run: (§2)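 Ratios of IC50s taken from oocyte concentration-response curves for rat NR1-3b co-expressed with NR2A, NR2B or NR2D, recorded at -70 mV in Mg2+-free ND96 with 5–10-min static-bath peptide application, n ≥ 3 per point.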

Rattus norvegicus [6] = organism: Rattus norvegicus; test: Selectivity ratio, IC50 for rat NMDA NR2A receptor to IC50 for rat NMDA NR2D receptor; how it was run: as §2
Mus musculus [7] = test: Induction of sleep in intracranially dosed 10-day old Swiss-Webster mouse assessed as average onset of deep sleep at 1 nmol; format: functional
How it was run: (§3)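 Intracranial injection of synthetic peptide (0.5, 1 or 5 nmol) in 20 μl normal saline into 10-day-old Swiss-Webster mice, 2–6 per dose. Con-G served as positive control and saline as negative control. Deep-sleep onset was the time at which a mouse no longer tried to right itself after being rolled onto its back; onset times were averaged.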

[8] = biological target: Glutamate receptor ionotropic, NMDA 2B (Rattus norvegicus) (UniProt Q00960); test: Inhibition of rat NMDA NR2B receptor expressed in xenopus oocytes coexpressing NMDA NR13b assessed as effect on glycine-induced current response at 1 uM at -70 mV by voltage clamp method; format: cell-based; settings: Oocyte
How it was run: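 Oocytes expressing rat NR1-3b/NR2B, voltage-clamped at -70 mV in Mg2+-free ND96 with 0.1 mg/ml BSA. Baseline currents were recorded, followed by a 10-min static-bath buffer control. Then 1 μM peptide was applied in a static bath for 10 min, and the next agonist-evoked current was expressed as % of the pre-peptide amplitude.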

Mus musculus [9] = test: Induction of sleep in intracranially dosed 10-day old Swiss-Webster mouse assessed as average onset of deep sleep at 0.5 nmol; format: functional; how it was run: as §3
Mus musculus [10] = test: Induction of sleep in intracranially dosed 10-day old Swiss-Webster mouse assessed as average onset of deep sleep at 5 nmol; format: functional; how it was run: as §3
Mus musculus [11] = test: Induction of hyperactivity intracranially dosed 24-day old Swiss-Webster mouse; format: functional, organism-based
How it was run: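 Intracranial injection of 2 nmol peptide in 20 μl normal saline (29-gauge needle) into 24-day-old mice (12.2–12.8 g). An equal volume of saline served as negative control. Mice were watched in cages for hyperactivity: continuous walking, excessive grooming and climbing of the cage wall.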

Chain of Glutamate receptor ionotropic, NMDA 2D (Q62645 whole entry, one chain of several): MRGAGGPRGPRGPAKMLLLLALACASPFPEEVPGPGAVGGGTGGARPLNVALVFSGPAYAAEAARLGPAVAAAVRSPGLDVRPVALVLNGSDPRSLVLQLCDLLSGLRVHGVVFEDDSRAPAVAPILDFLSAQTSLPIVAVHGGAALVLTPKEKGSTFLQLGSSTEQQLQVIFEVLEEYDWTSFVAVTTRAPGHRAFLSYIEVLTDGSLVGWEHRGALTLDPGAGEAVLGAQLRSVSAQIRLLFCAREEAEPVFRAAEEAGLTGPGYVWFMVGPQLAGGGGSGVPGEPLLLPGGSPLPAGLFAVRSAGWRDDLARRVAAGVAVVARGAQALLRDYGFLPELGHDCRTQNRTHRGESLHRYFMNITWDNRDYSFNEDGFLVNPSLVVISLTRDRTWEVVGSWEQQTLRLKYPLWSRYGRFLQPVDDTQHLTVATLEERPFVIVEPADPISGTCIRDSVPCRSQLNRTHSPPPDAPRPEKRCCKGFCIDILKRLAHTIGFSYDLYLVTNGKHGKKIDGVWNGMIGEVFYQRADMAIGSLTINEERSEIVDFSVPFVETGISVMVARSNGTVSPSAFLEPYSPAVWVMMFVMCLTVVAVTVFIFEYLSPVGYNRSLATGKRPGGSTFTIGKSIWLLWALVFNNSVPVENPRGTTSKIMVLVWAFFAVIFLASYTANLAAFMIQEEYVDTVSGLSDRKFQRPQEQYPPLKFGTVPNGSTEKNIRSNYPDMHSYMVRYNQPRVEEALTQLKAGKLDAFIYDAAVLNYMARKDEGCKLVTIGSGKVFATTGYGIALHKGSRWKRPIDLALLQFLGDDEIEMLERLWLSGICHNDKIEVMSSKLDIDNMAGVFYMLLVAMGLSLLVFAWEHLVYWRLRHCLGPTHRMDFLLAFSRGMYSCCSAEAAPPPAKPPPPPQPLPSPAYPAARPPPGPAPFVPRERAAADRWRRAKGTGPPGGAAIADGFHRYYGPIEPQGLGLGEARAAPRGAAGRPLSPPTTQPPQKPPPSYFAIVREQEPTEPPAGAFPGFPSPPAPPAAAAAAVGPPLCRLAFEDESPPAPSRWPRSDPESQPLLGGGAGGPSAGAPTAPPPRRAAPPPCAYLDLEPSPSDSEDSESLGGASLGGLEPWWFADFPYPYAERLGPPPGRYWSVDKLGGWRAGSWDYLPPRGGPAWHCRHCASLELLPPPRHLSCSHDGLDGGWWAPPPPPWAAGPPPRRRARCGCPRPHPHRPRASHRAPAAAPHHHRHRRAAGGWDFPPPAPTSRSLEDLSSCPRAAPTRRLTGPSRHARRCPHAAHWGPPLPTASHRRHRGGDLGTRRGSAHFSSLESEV
Chain of Glutamate receptor ionotropic, NMDA 2B (Q00960 whole entry, one chain of several): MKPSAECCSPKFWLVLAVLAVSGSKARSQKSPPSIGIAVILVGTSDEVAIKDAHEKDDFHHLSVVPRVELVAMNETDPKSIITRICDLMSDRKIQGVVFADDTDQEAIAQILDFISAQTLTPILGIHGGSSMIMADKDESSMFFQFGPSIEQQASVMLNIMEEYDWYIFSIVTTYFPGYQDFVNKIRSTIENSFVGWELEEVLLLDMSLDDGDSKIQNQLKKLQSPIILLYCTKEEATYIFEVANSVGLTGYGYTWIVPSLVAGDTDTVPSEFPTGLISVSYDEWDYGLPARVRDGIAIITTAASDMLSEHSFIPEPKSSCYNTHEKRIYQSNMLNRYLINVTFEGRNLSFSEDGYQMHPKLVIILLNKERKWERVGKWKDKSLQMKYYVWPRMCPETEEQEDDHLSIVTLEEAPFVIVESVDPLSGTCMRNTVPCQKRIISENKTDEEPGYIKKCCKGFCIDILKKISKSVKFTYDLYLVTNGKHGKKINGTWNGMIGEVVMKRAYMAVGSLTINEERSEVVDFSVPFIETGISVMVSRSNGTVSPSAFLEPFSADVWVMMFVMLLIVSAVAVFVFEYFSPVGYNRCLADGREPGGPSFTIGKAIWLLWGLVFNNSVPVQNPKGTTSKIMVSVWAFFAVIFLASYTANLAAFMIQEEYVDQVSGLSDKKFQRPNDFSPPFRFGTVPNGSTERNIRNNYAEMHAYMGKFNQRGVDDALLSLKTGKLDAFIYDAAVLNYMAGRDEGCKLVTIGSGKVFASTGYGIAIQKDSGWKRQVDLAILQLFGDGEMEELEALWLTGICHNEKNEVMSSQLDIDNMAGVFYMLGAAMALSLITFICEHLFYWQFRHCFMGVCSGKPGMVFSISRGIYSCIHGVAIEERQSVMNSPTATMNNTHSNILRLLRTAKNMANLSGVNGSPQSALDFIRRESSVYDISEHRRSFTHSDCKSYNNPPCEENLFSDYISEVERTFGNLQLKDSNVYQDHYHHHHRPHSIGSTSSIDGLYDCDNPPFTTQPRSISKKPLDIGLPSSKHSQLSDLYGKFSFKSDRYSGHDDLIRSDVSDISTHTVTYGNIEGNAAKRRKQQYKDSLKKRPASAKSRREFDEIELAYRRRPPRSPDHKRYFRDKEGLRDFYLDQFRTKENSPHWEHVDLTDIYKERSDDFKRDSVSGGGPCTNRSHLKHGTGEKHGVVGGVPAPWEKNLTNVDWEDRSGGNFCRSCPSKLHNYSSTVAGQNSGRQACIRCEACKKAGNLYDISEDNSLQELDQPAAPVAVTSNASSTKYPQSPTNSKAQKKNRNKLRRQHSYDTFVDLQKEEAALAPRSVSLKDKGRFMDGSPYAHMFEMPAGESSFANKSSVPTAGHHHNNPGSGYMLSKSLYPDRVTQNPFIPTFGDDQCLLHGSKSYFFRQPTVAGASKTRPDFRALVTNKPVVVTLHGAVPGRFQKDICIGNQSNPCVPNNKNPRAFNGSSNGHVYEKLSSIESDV
Chain of Glutamate receptor ionotropic, NMDA 2C (Q00961 whole entry, the tested form may be a part, one chain of several): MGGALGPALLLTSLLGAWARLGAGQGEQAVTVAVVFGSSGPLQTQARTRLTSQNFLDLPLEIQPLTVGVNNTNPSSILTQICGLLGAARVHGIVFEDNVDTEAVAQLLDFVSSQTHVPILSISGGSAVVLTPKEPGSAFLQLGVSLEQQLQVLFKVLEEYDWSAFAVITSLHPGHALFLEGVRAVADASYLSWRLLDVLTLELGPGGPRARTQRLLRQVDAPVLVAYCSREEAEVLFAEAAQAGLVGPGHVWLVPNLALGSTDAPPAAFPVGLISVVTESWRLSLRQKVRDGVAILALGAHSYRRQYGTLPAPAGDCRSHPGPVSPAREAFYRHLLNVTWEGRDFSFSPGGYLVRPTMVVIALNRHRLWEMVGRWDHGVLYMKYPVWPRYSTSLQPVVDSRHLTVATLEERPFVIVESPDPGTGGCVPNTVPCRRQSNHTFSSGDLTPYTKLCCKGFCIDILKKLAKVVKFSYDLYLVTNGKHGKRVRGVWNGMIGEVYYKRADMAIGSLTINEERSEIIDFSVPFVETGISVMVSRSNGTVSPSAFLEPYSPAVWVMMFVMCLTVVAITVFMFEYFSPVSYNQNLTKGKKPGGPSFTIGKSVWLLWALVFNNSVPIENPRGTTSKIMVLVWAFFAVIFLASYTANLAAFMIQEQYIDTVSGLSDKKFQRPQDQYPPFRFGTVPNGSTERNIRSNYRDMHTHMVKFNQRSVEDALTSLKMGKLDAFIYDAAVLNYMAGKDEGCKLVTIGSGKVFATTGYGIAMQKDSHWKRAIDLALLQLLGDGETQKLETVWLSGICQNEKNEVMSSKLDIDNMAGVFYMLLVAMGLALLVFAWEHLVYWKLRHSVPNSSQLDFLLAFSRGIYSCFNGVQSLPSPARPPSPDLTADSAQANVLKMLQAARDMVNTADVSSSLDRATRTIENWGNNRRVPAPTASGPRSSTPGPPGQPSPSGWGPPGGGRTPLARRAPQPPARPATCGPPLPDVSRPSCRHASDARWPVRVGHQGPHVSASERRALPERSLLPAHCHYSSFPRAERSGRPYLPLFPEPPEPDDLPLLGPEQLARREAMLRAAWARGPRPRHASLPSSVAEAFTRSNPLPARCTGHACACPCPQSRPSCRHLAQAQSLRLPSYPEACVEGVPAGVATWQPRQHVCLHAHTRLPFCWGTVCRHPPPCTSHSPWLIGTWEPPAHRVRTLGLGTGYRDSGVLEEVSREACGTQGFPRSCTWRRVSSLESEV

Structure (SMILES)	pIC50 [1]	pIC50 [2]	pIC50 [3]	pIC50 [4]	Ratio IC50 (Rattus norvegicus [5])	Ratio IC50 (Rattus norvegicus [6])	Activity (Mus musculus [7]) [min]	Activity [8]	Activity (Mus musculus [9]) [min]	Activity (Mus musculus [10]) [min]	Activity (Mus musculus [11])
CC(C)C[C@H](NC(=O)CNC(=O)[C@H](CC(C(=O)O)C(=O)O)NC(=O)[C@H](C)NC(=O)[C@H](Cc1c[nH]c2ccccc12)NC(=O)[C@H](CCCCN)NC(=O)[C@H](C)NC(=O)[C@@H](NC(=O)[C@H](CC(C(=O)O)C(=O)O)NC(=O)[C@@H]1C[C@@H](O)CN1C(=O)[C@H](CCC(=O)O)NC(=O)CN)C(C)C)C(=O)N[C@@H](CCCN=C(N)N)C(=O)N[C@@H](CC(C(=O)O)C(=O)O)C(=O)N[C@@H](CCCCN)C(=O)N[C@@H](C)C(=O)N[C@@H](C)C(=O)N[C@@H](CO)C(=O)N[C@@H](CC(N)=O)C(N)=O (H-GE[Hyp][Gla]VAKWA[Gla]GLR[Gla]KAASN-NH2)	≤ 5.00	< 5.00	5.10	6.30							
CC[C@H](C)[C@H](NC(=O)[C@H](CC(N)=O)NC(=O)[C@H](CC(C(=O)O)C(=O)O)NC(=O)[C@H](CCCNC(=N)N)NC(=O)[C@H](C)NC(=O)[C@H](CC(C)C)NC(=O)[C@H](CC(C(=O)O)C(=O)O)NC(=O)[C@H](C)NC(=O)[C@H](C)NC(=O)[C@H](CCSC)NC(=O)[C@H](CCCCN)NC(=O)[C@H](C)NC(=O)[C@@H](NC(=O)[C@H](CC(C(=O)O)C(=O)O)NC(=O)[C@H](CC(C(=O)O)C(=O)O)NC(=O)[C@H](CCC(=O)O)NC(=O)CN)C(C)C)C(=O)N[C@@H](C)C(=O)N[C@@H](CCCCN)C(=O)NCC(=O)N[C@@H](CS)C(=O)N[C@@H](CCCCN)C(=O)N[C@H](C(=O)N[C@@H](CC(N)=O)C(=O)N[C@@H](CS)C(=O)N[C@@H](Cc1ccc(O)cc1)C(=O)N1CCC[C@H]1C(=O)O)C(C)C [CONANTOKIN-R]	5.15	6.00	< 5.00	6.00	> 10	< 0.1					
CC[C@H](C)[C@H](NC(=O)[C@H](CCCCN)NC(=O)CNC(=O)[C@H](Cc1ccc(O)cc1)NC(=O)[C@H](CCCCN)NC(=O)[C@H](CC(C)C)NC(=O)[C@H](CCC(N)=O)NC(=O)[C@H](Cc1ccc(O)cc1)NC(=O)[C@H](CC(C(=O)O)C(=O)O)NC(=O)[C@H](CCCN=C(N)N)NC(=O)[C@@H](NC(=O)[C@H](C)NC(=O)[C@H](CC(C(=O)O)C(=O)O)NC(=O)[C@H](C)NC(=O)[C@H](Cc1ccc(O)cc1)NC(=O)[C@H](CC(C(=O)O)C(=O)O)NC(=O)[C@@H]1C[C@@H](O)CN1C(=O)[C@H](CCC(=O)O)NC(=O)[C@@H](N)CC(=O)O)[C@@H](C)CC)C(=O)O (H-DE[Hyp][Gla]YA[Gla]AIR[Gla]YQLKYGKI-OH)	≤ 5.00	< 5.00	6.00	6.30							
CC[C@H](C)[C@H](NC(=O)[C@H](CCCCN)NC(=O)CNC(=O)[C@H](Cc1cnc[nH]1)NC(=O)[C@@H](NC(=O)[C@H](CC(C)C)NC(=O)[C@H](CCC(N)=O)NC(=O)[C@H](Cc1ccc(O)cc1)NC(=O)[C@H](CC(C(=O)O)C(=O)O)NC(=O)[C@H](CCCNC(=N)N)NC(=O)[C@@H](NC(=O)CNC(=O)[C@H](CC(C(=O)O)C(=O)O)NC(=O)[C@H](C)NC(=O)[C@H](Cc1ccc(O)cc1)NC(=O)[C@H](CC(C(=O)O)C(=O)O)NC(=O)[C@H](CC(=O)O)NC(=O)[C@H](CCC(=O)O)NC(=O)CN)[C@@H](C)CC)[C@@H](C)CC)C(=O)O (H-GED[Gla]YA[Gla]GIR[Gla]YQLIHGKI-OH)	≤ 5.00	< 5.00	6.00	6.70	5	> 10	12.2	Active	18	9	Active
CC[C@H](C)[C@H](NC(=O)[C@H](CCCCN)NC(=O)CNC(=O)[C@H](Cc1ccc(O)cc1)NC(=O)[C@H](CCCCN)NC(=O)[C@H](CC(C)C)NC(=O)[C@H](CCC(N)=O)NC(=O)[C@H](Cc1ccc(O)cc1)NC(=O)[C@H](CC(C(=O)O)C(=O)O)NC(=O)[C@H](CCCNC(=N)N)NC(=O)[C@@H](NC(=O)[C@H](C)NC(=O)[C@H](CC(C(=O)O)C(=O)O)NC(=O)[C@H](C)NC(=O)[C@H](Cc1ccc(O)cc1)NC(=O)[C@H](CC(C(=O)O)C(=O)O)NC(=O)[C@@H]1C[C@@H](O)CN1C(=O)[C@H](CCC(=O)O)NC(=O)[C@@H](N)CC(=O)O)[C@@H](C)CC)C(=O)O (H-DE[Hyp][Gla]YA[Gla]AIR[Gla]YQLKYGKI-OH)					2	> 10	14		17.5	9.7	Active
CC(C)C[C@H](NC(=O)CNC(=O)[C@H](CC(C(=O)O)C(=O)O)NC(=O)[C@H](C)NC(=O)[C@H](Cc1c[nH]c2ccccc12)NC(=O)[C@H](CCCCN)NC(=O)[C@H](C)NC(=O)[C@@H](NC(=O)[C@H](CC(C(=O)O)C(=O)O)NC(=O)[C@@H]1C[C@@H](O)CN1C(=O)[C@H](CCC(=O)O)NC(=O)CN)C(C)C)C(=O)N[C@@H](CCCNC(=N)N)C(=O)N[C@@H](CC(C(=O)O)C(=O)O)C(=O)N[C@@H](CCCCN)C(=O)N[C@@H](C)C(=O)N[C@@H](C)C(=O)N[C@@H](CO)C(=O)N[C@@H](CC(N)=O)C(N)=O (H-GE[Hyp][Gla]VAKWA[Gla]GLR[Gla]KAASN-NH2)					16	> 10	16.5		21	10.7	Active

— ChEMBL document CHEMBL1156530, “Novel conantokins from Conus parius venom are specific antagonists of N-methyl-D-aspartate receptors” (J Biol Chem, 2007)
